Data set [1] can be described thus: Tapping mode AFM analysis of nanodrill size and mechanical stability. The note with it: tapping mode AFM on mica under water, 400 µM peptide solution.
Data set [2] is described as follows: Dynamic light scattering particle size and PDI of CSPNs. The format is physicochemical. The following applies: DLS in ultrapure water, peptide nanodrills 0.4 mM, triplicate. In outline: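 Nanodrills formed spontaneously on vortexing peptide in ultrapure water or PBS pH 7.4. They were measured at 0.4 mM by dynamic light scattering in a quartz cuvette after 2 min equilibration. Measurements were done in triplicate and reported as arithmetic mean ± standard deviation.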

The nature of data set [3]: ANS spectrofluorimetric analysis of hydrophobic regions. The following applies: ANS 0.2 µM, CSPNs 2–16 µM, excitation 356 nm; relative to 2F-RT. The format is physicochemical. In outline: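 Test peptides were dissolved in water at 2–16 µM, and the ANS probe was added at 0.2 µM. Spectra were read on a fluorescence microplate reader at ambient temperature, with excitation at 356 nm and emission scanned from 380–600 nm. All measurements were done in triplicate and reported as arithmetic mean ± standard deviation.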

The results in this text go back to article PMC6008205 (Journal of controlled release : official journal of the …, 2018).

Consider FFF--(RADA)2-Tat [3F-RT], for which, in data set [1], the “Aspect ratio by AFM” value was 6.2±3.9 and the “Nanodrill size (length) by AFM” value is 105±67 nm. Further, in data set [2], the PDI amounted to 0.434. For the same substance, in data set [3], the “Mean ANS fluorescence intensity compared to 2F-RT” value is listed as “five-fold increase”.
